Source: ChEMBL document CHEMBL4049434, “Radiolabeled Dibenzodiazepinone-Type Antagonists Give Evidence of Dualsteric Binding at the M2 Muscarinic Acetylcholine Receptor” (J Med Chem, 2017)
Activity calls are given as the source filed them. No cut-off for these calls is given here.

How the values were obtained:
[1] = molecular target: T1, Muscarinic acetylcholine receptor M2 (Homo sapiens, UniProt P08172); experiment: Displacement of [3H]NMS from human muscarinic acetylcholine receptor M2 expressed in CHO cells after 2 hrs; format: cell-based
T1 sequence (P08172 whole entry): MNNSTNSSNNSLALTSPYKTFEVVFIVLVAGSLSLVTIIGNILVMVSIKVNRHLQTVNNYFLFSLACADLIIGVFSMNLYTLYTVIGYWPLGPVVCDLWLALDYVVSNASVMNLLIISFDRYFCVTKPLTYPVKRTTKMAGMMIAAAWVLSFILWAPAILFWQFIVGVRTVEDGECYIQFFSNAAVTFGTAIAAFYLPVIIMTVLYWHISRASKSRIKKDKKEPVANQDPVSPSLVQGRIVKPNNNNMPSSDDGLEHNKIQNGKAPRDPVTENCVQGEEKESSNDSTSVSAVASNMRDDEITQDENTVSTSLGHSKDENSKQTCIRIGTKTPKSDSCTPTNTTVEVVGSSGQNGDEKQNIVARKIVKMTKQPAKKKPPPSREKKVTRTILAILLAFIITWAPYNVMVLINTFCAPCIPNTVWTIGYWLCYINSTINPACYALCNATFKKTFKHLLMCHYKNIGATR

[2] = molecular target: T1, Muscarinic acetylcholine receptor M2; experiment: Displacement of [3H]UNSW-MK259 from human muscarinic acetylcholine receptor M2 expressed in CHOK9 cells after 3 hrs by liquid scintillation counting assay; format: cell-based
[3] = molecular target: T1, Muscarinic acetylcholine receptor M2; experiment: Displacement of [3H]Dimethyl-W84 from human muscarinic acetylcholine receptor M2 expressed in CHO cells after 2 hrs; format: cell-based
[4] = molecular target: T1, Muscarinic acetylcholine receptor M2; experiment: Displacement of [3H]UR-AP060 from human muscarinic acetylcholine receptor M2 expressed in CHOK9 cell homogenate after 3 hrs by liquid scintillation counting assay
[5] = molecular target: T2, Muscarinic acetylcholine receptor M2 (Homo sapiens) (UniProt P08172)
T2 sequence (whole entry): T1 sequence (P08172 whole entry)

[6] = molecular target: T2, Muscarinic acetylcholine receptor M2 (Homo sapiens); experiment: (§1) Displacement of [3H]NMS from human muscarinic acetylcholine receptor M2 expressed in CHOK9 cells after 3 hrs by liquid scintillation counting assay; format: cell-based
[7] = molecular target: T3, Muscarinic acetylcholine receptor M4 (Homo sapiens, UniProt P08173); experiment: Binding affinity to human muscarinic acetylcholine receptor M4 expressed in CHOK9 cells after 2 hrs by liquid scintillation counting assay; format: cell-based
T3 sequence (P08173 whole entry): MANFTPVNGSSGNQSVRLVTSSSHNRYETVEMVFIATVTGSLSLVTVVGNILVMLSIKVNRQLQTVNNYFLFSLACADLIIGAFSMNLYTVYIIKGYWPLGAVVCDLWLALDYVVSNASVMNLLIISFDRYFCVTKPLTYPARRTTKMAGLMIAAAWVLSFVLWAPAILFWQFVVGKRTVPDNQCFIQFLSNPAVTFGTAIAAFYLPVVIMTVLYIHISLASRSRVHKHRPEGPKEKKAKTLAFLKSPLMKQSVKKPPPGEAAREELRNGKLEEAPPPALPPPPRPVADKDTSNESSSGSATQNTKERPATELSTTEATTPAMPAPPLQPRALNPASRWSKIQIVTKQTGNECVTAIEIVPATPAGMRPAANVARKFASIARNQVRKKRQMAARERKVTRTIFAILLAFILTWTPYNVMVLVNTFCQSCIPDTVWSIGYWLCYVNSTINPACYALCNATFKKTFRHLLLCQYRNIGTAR

[8] = molecular target: T1, Muscarinic acetylcholine receptor M2; experiment: Binding affinity to human muscarinic acetylcholine receptor M2 expressed in CHOK9 cell suspension after 2 hrs by liquid scintillation counting assay; conditions: read-out: Kd(app)
[9] = molecular target: T1, Muscarinic acetylcholine receptor M2; experiment: (§2) Binding affinity to human muscarinic acetylcholine receptor M2 expressed in live adherent CHOK9 cells after 2 hrs by liquid scintillation counting assay; format: cell-based
Summary of the method: (§3)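 Live adherent CHO-hM2 cells in L15 medium with 1% BSA, 23 ± 1 °C, 2 h incubation. Competition at 2 nM radioligand; additional 4, 8, 15 and 30 nM in W84 experiments. […] Saturation data fitted one-site; competition by four-parameter logistic fits; at least three experiments in triplicate.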

[10] = molecular target: T1, Muscarinic acetylcholine receptor M2; experiment: Ratio of binding affinity to human muscarinic acetylcholine receptor M2 expressed in CHOK9 cells assessed as dissociation rate constant to binding affinity to human muscarinic acetylcholine receptor M2 expressed in CHOK9 cells assessed as association rate constant; format: cell-based
[11] = molecular target: T1, Muscarinic acetylcholine receptor M2; experiment: Binding affinity to human muscarinic acetylcholine receptor M2 expressed in live adherent CHOK9 cells assessed as saturation binding after 2 hrs by liquid scintillation counting assay
[12] = molecular target: T1, Muscarinic acetylcholine receptor M2; experiment: Binding affinity to human muscarinic acetylcholine receptor M2 expressed in CHOK9 cell homogenate after 2 hrs by liquid scintillation counting assay; conditions: read-out: Kd(app)
Summary of the method: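 CHO-hM2 cell homogenates (25–30 μg protein/well) in L15 medium with 1% BSA, 23 ± 1 °C, 2 h with tritiated dimeric radioligand. Competition used 0.5 nM radioligand; additional 0.4, 1, 2 and 4 nM in W84 experiments. […] Four-parameter logistic fits; at least three experiments in triplicate.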

[13] = molecular target: T1, Muscarinic acetylcholine receptor M2; experiment: as §1; format: cell-based
[14] = molecular target: T2, Muscarinic acetylcholine receptor M2 (Homo sapiens); experiment: (§4) Competitive antagonist activity at human muscarinic acetylcholine receptor M2 expressed in HEK293 cells coexpressing HA tagged Galpha-protein qi5 assessed as inhibition of 1 uM carbachol-induced IP1 accumulation preincubated for 30 mins followed by carbachol addition measured after 1 hr by HTRF assay; format: functional, cell-based
Summary of the method: (§5)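 HEK-293 transiently cotransfected with human M2R and Gαqi5-HA. Cells preincubated 30 min with antagonist, then carbachol added (final 0.1, 0.3, 1 or 10 μM), 1 h at 37 °C. IP1 detected by HTRF (620/670 nm emission, 330 nm excitation). At least four independent experiments, each in duplicate.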

[15] = molecular target: T1, Muscarinic acetylcholine receptor M2; experiment: as §4; format: functional, cell-based; summary of the method: as §5
[16] = molecular target: T2, Muscarinic acetylcholine receptor M2 (Homo sapiens); experiment: Binding affinity to human muscarinic acetylcholine receptor M2 expressed in live adherent CHOK9 cells at Kd in presence of 500-fold excess atropine after 2 hrs by liquid scintillation counting assay relative to control; format: cell-based; conditions: tested as the 3H-labelled form; summary of the method: as §3
[17] = molecular target: T2, Muscarinic acetylcholine receptor M2 (Homo sapiens); experiment: Binding affinity to human muscarinic acetylcholine receptor M2 expressed in CHOK9 cells assessed as dissociation half life after 105 mins by liquid scintillation counting assay; format: cell-based; conditions: tested as the 3H-labelled form
[18] = molecular target: T2, Muscarinic acetylcholine receptor M2 (Homo sapiens); experiment: as §2; format: cell-based; conditions: tested as the 3H-labelled form; summary of the method: as §3
[19] = molecular target: T2, Muscarinic acetylcholine receptor M2 (Homo sapiens); experiment: as §4, with “of 10” for “of 1”; format: functional, cell-based; summary of the method: as §5
[20] = molecular target: T1, Muscarinic acetylcholine receptor M2; experiment: as §4, with “of 10” for “of 1”; format: functional, cell-based; summary of the method: as §5
[21] = molecular target: T2, Muscarinic acetylcholine receptor M2 (Homo sapiens); experiment: Binding affinity to human muscarinic acetylcholine receptor M2 expressed in CHOK9 cells assessed as association rate constant incubated up to 140 mins by liquid scintillation counting assay; format: cell-based; conditions: tested as the 3H-labelled form
[22] = molecular target: T2, Muscarinic acetylcholine receptor M2 (Homo sapiens); experiment: Antagonist activity at human muscarinic acetylcholine receptor M2 expressed in HEK293 cells coexpressing HA tagged Galpha-protein qi5 assessed as inhibition of 0.3 uM carbachol-induced IP1 accumulation preincubated for 30 mins followed by carbachol addition measured after 1 hr by HTRF assay; format: functional, cell-based; summary of the method: as §5
[23] = Chemical stability of the compound in PBS buffer at pH 7.4 after 48 hrs by HPLC analysis; format: physicochemical; conditions: pH 7.4, 48 h
Summary of the method: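 Compound at 100 μM final (from 10 mM stock) in PBS pH 7.4 at 22 ± 1 °C; samples taken at 0, 24 and 48 h, mixed with acetonitrile/1% aq TFA 2:8, analysed by RP-HPLC at 220 nm.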

[24] = molecular target: T2, Muscarinic acetylcholine receptor M2 (Homo sapiens); experiment: as §4, with “of 0.1” for “of 1”; format: functional, cell-based; summary of the method: as §5
[25] = molecular target: T1, Muscarinic acetylcholine receptor M2; experiment: as §4, with “of 0.1” for “of 1”; format: functional, cell-based; summary of the method: as §5
[26] = molecular target: T2, Muscarinic acetylcholine receptor M2 (Homo sapiens); experiment: Binding affinity to human muscarinic acetylcholine receptor M2 expressed in CHOK9 cells assessed as dissociation rate constant after 105 mins by liquid scintillation counting assay; format: cell-based; conditions: tested as the 3H-labelled form
[27] = molecular target: T2, Muscarinic acetylcholine receptor M2 (Homo sapiens); experiment: Agonist activity at human muscarinic acetylcholine receptor M2 expressed in HEK293 cells coexpressing HA tagged Galpha-protein qi5 assessed as induction of IP1 accumulation measured after 1 hr by HTRF assay; format: functional, cell-based
Summary of the method: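 HEK-293 transiently cotransfected with human M2R and Gαqi5-HA, seeded 24 h before assay (10000 cells/well). Compounds in stimulation buffer (1 pM–100 μM final) 1 h at 37 °C; IP1 read by HTRF (620/670 nm, excitation 330 nm) after 60 min with detection reagents at rt. Duplicate, three experiments, carbachol as reference.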

## C[N+](C)(CCCCCC[N+](C)(C)CCCN1C(=O)c2ccccc2C1=O)CCCN1C(=O)c2ccccc2C1=O
[1]
  Ki: 31.6 nM
[2]
  Ki: 39.8 nM
[2]; read-out: pA2 (converted)
  Kb: 155 nM
[3]
  Ki: 31.6 nM
[4]
  Ki: 1070 nM
[4]; read-out: pA2 (converted)
  Kb: 263 nM

## Cc1c(Cl)c(OCC(=O)N2CCN(C)CC2)nc2sc(C(=O)NC3CC3)c(N)c12
[5]
  pKb: 5.77

## O=C1Nc2ccccc2N(C(=O)CN2CCN(CC(=O)N3c4ccccc4NC(=O)c4ccccc43)CC2)c2ccccc21
[6]
  inhibition: Active

## O=C(O)C(F)(F)F.O=C(O)C(F)(F)F.O=C(O)C(F)(F)F.O=C(O)C(F)(F)F.[3H]CC([3H])C(=O)NCc1cc(C(=O)NCCNC(=O)CCc2cn(CCCCC3CCN(CC(=O)N4c5ccccc5NC(=O)c5ccccc54)CC3)cn2)cc(C(=O)NCCNC(=O)CCc2cn(CCCCC3CCN(CC(=O)N4c5ccccc5NC(=O)c5ccccc54)CC3)cn2)c1 (stereo not drawn)
[7]
  Kd: 0.67 nM
[8]
  Kd: 0.31 nM
[9]
  Kd: 0.91 nM
[10]
  Kd: 0.2 nM
[11]
  Kd: 0.31 nM
[12]
  Kd: 0.22 to 0.24 nM
[13]; read-out: Ki
  Ki: 0.41 nM

## CCC(=O)NCCNC(=O)CCc1cn(CCCCC2CCN(CC(=O)N3c4ccccc4NC(=O)c4ccccc43)CC2)cn1
[14]
  inhibition: Dose-dependent effect
[15]
  IC50: 85.1 nM
[2]
  Ki: 1.1 nM
[16]
  Activity: < 5%
[17]
  T1/2: 1.18 h
[18]
  Bmax (disintegrations/minute): 780
[19]
  inhibition: Dose-dependent effect
[20]
  IC50: 355 nM
[21]
  K: 217000 M⁻¹ s⁻¹
[22]
  inhibition: Dose-dependent effect
  pKb: 7.53
[23]
  Stability: Stable
[24]
  inhibition: Dose-dependent effect
[25]
  IC50: 33.9 nM
[4]
  Ki: 10.2 nM
[26]
  K: 0.0091 min⁻¹
[13]; read-out: pKi (converted)
  Ki: 0.759 nM
[27]
  Activity: inactive
